In brackets after ≈: the same amount, converted by molar mass. Activity calls are given as the source filed them. The calls are words filed in the database; no cut-off is given here.
Experiments:
[1] = tested on: Mus musculus; assay: Toxicity in BALB/c mouse assessed as effect on blood urea levels at 5.5 mg/kg, ip administered two times per week for 4 weeks; type: organism-based; parameters: dose 5.5 mg/kg, route intraperitoneal; conditions: in vivo, 672 h
In short: (§1)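 Normal BALB/c mice were dosed ip twice per week for 4 weeks. Blood was collected one month after treatment, and serum SGPT and SGOT (IU/l) and blood urea (mg/dl) were measured with commercial kits and compared with untreated normal mice.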

[2] = tested on: Vibrio cholerae; assay: Antibacterial activity against Vibrio cholerae 569B at 25 ug/ml after 24 hrs by agar dilution method; type: functional
[3] = tested on: Proteus mirabilis; assay: Antibacterial activity against Proteus mirabilis 175 at 5 ug/ml after 24 hrs by agar dilution method; type: functional, organism-based
In short: (§2)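 Agar dilution MIC. Compound dissolved in sterile 0.2% DMSO, diluted in distilled water and mixed into molten nutrient agar (pH 7.2–7.4) at 5, 10, 25, 50; plate with 0.2% DMSO as control. Gram-positives grown 18 h in nutrient broth, Gram-negatives in peptone water. Stationary-phase suspension set to 0.5 McFarland, diluted 1:100, spot-inoculated at about 10^5 CFU per loopful. Plates held 24 h at 37 °C (up to 72 h if needed). MIC is the lowest level with no growth.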

[4] = tested on: Salmonella typhimurium; assay: Antibacterial activity against Salmonella Typhimurium NCTC 74 after 24 hrs by agar dilution method; type: functional, Salmonella enterica subsp. enterica serovar Typhimurium; conditions: Salmonella enterica, NCTC 74, 24 h; in short: as §2
[5] = tested on: Staphylococcus aureus; assay: Antibacterial activity against Staphylococcus aureus ML6 at 5 ug/ml after 24 hrs by agar dilution method; type: functional, organism-based; in short: as §2
[6] = tested on: Vibrio cholerae; assay: Antibacterial activity against Vibrio cholerae 569B at 10 ug/ml after 24 hrs by agar dilution method; type: functional, organism-based
[7] = tested on: Escherichia coli; assay: Antibacterial activity against Escherichia coli K-12 Row at 5 ug/ml after 24 hrs by agar dilution method; type: functional, organism-based; in short: as §2
[8] = tested on: Bacillus licheniformis; assay: Antibacterial activity against […] Bacillus licheniformis NCTC 10341 after 24 hrs by agar dilution method; type: functional; conditions: NCTC 10341, 24 h; in short: as §2
[9] = tested on: Vibrio cholerae; assay: Antibacterial activity against Vibrio cholerae 582 at 10 ug/ml after 24 hrs by agar dilution method; type: functional; conditions: Vibrio cholerae, 582, 24 h
[10] = Down regulation of IL6 release Leishmania donovani MHOM/IN/1983/AG83 infected interferon gamma-stimulated golden Syrian hamster peritoneal macrophages; type: functional, cell-based; conditions: Mesocricetus auratus; Macrophage
[11] = tested on: Proteus mirabilis; assay: Antibacterial activity against Proteus mirabilis 175 after 24 hrs by agar dilution method; type: functional; conditions: Proteus mirabilis, 175, 24 h; in short: as §2
[12] = tested on: Staphylococcus aureus; assay: Antibacterial activity against Staphylococcus aureus ML145 at 5 ug/ml after 24 hrs by agar dilution method; type: functional; conditions: ML145, 24 h; in short: as §2
[13] = tested on: Staphylococcus aureus; assay: Antibacterial activity against Staphylococcus aureus ML6 at 10 ug/ml after 24 hrs by agar dilution method; type: functional; conditions: ML6, 24 h; in short: as §2
[14] = tested on: Pseudomonas aeruginosa; assay: Antibacterial activity against Pseudomonas aeruginosa ATCC 27853 at 25 ug/ml after 24 hrs by agar dilution method; type: functional; conditions: ATCC 27853, 24 h; in short: as §2
[15] = tested on: Leishmania donovani; assay: Antileishmanial activity against Leishmania donovani MHOM/IN/1983/AG83 promastigotes assessed as induction of chromatin condensation at 11.5 ug/ml after 2 hrs by transmission electron microscopy; type: functional, organism-based
[16] = tested on: Leishmania donovani; assay: Antileishmanial activity against Leishmania donovani MHOM/IN/1983/AG83 promastigotes assessed as induction of membrane blebbing at 2 ug/ml after 2 hrs by transmission electron microscopy; type: functional, organism-based
In short: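 Log-phase promastigotes, grown at 22 °C in M199 with 10% FBS, were exposed for 2 h to the compound; controls received 0.1% DMSO alone. Cells were then sectioned, stained on copper grids with uranyl acetate and lead acetate for 10-15 min each, and examined by TEM for ultrastructural changes.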

[17] = tested on: Staphylococcus aureus; assay: Antibacterial activity against Staphylococcus aureus ML145 at 25 ug/ml after 24 hrs by agar dilution method; type: functional; conditions: ML145, 24 h; in short: as §2
[18] = tested on: Shigella dysenteriae; assay: Antibacterial activity against Shigella dysenteriae 7 NCTC 519/66 after 24 hrs by agar dilution method; type: functional; conditions: 7 NCTC 519/66, 24 h
[19] = tested on: Staphylococcus aureus; assay: Antibacterial activity against Staphylococcus aureus ML6 ug/ml after 24 hrs by agar dilution method; type: functional; conditions: ML6, 24 h; in short: as §2
[20] = tested on: Bacillus licheniformis; assay: Antibacterial activity against […] Bacillus licheniformis NCTC 10341 at 5 ug/ml after 24 hrs by agar dilution method; type: functional, organism-based; in short: as §2
[21] = tested on: Staphylococcus aureus; assay: Antibacterial activity against Staphylococcus aureus ML145 at 10 ug/ml after 24 hrs by agar dilution method; type: functional; conditions: ML145, 24 h; in short: as §2
[22] = tested on: Proteus mirabilis; assay: Antibacterial activity against Proteus mirabilis 175 at 10 ug/ml after 24 hrs by agar dilution method; type: functional, organism-based; in short: as §2
[23] = tested on: Mus musculus; assay: Toxicity in BALB/c mouse assessed as effect on serum glutamate pyruvate transaminase levels at 5.5 mg/kg, ip administered two times per week for 4 weeks; type: organism-based; parameters: dose 5.5 mg/kg, route intraperitoneal; conditions: in vivo, 672 h; in short: as §1
[24] = tested on: Leishmania donovani; assay: Antileishmanial activity against Leishmania donovani MHOM/IN/1983/AG83 promastigotes assessed as induction of chromatin condensation at 2 ug/ml after 2 hrs by transmission electron microscopy; type: functional, organism-based
[25] = tested on: Escherichia coli; assay: Antibacterial activity against Escherichia coli ATCC 25938 at 25 ug/ml after 24 hrs by agar dilution method; type: functional, organism-based; in short: as §2
[26] = tested on: Leishmania donovani; assay: Antileishmanial activity against Leishmania donovani MHOM/IN/1983/AG83 amastigotes by Giemsa staining; type: functional, organism-based
In short: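 Peritoneal macrophages from thioglycolate-elicited exudate (~2×10^6/ml), adhered overnight on coverslips in RPMI-1640 + 10% FBS at 37 °C, 5% CO2. Infected 6 h with stationary-phase AG83 promastigotes (2×10^7/ml), washed, then exposed 24 h to 0.5, 1, 3, 5, 10 compound. Methanol-fixed, Giemsa-stained; amastigotes per 200 macrophages counted against untreated controls.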

[27] = Down regulation of TNFalpha release Leishmania donovani MHOM/IN/1983/AG83 infected interferon gamma-stimulated golden Syrian hamster peritoneal macrophages; type: functional, cell-based; conditions: Mesocricetus auratus; Macrophage
[28] = tested on: Leishmania donovani; assay: Antileishmanial activity against Leishmania donovani MHOM/IN/1983/AG83 promastigotes infected BALB/c mouse assessed as reduction in liver parasite burden at 12.5 mg/kg, ip administered two times per week for 4 weeks relative to control; type: functional; parameters: scale not given: the % may be the effect or the level left; conditions: route intraperitoneal
In short: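 BALB/c mice (4-6 weeks) were infected iv with 2 × 10^7 freshly transformed promastigotes. One month later, groups were dosed ip in 0.2% Tween 80 in PBS (0.02 M), twice weekly for one month (8 doses); controls got vehicle only. Mice were killed one month post-treatment and spleen and liver were weighed. Parasite load came from Giemsa impression smears as organ weight (mg) × amastigotes per cell nucleus × 2 × 10^5. Values are mean ± S.E. of 5 mice; unpaired t-test.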

SMILES: Clc1ccc(OCOc2ccc(Cl)c3cccnc23)c2ncccc12
- Activity [1]: Non-toxic
- inhibition at 25 µg/mL [2]: 100%
- Activity [3]: inactive
- MIC [4]: 50 µg/mL (≈ 135 µM)
- Activity [5]: inactive
- Activity [6]: inactive
- Activity [7]: inactive
- MIC [8]: 50 µg/mL (≈ 135 µM)
- inhibition at 10 µg/mL [9]: 100%
- Activity [10]: Active
- MIC [11]: 50 µg/mL (≈ 135 µM)
- inhibition at 5 µg/mL [12]: 100%
- inhibition at 10 µg/mL [13]: 100%
- inhibition at 25 µg/mL [14]: 100%
- Activity [15]: Active
- Activity [16]: Active
- inhibition at 25 µg/mL [17]: 100%
- MIC [18]: 10 µg/mL (≈ 26.9 µM)
- MIC [19]: 10 µg/mL (≈ 26.9 µM)
- Activity [20]: inactive
- inhibition at 10 µg/mL [21]: 100%
- Activity [22]: inactive
- Activity [23]: Non-toxic
- Activity [24]: Active
- Activity [25]: inactive
- IC50 [26]: 2.1 µg/mL (≈ 5.66 µM)
- Activity [27]: Active
- Activity [28]: 98.49%

Reference: ChEMBL document CHEMBL1153864, “Phase transfer catalyzed synthesis of bis-quinolines: antileishmanial activity in experimental visceral leishmaniasis and in vitro antibacterial evaluation” (Eur J Med Chem, 2009)
